T cell modulator: modulates CD8 T cell binding to vesicles; 330,000 compounds, 0.068% hits; response (vesicle binding), % at 7 µM; 2C CD8+ T cell-vesicle binding, flow cytometry; stronger effect = lower value;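 active = response, share of CD8 T cells binding vesicles, and their 90th percentile fluorescence all below set limits, cut at about 80% in these data, passing the limit was not always enough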;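 note: values below 100% mean blocked vesicle binding to the CD8+ T cells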
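Read-out – percent CD8+ FL2 mean versus row control · System – murine 2C transgenic CD8+ T lymphocytes · Times – 1.5 h cell–vesicle binding at 37 °C, then 20 min icy labelling · Control set – naked vesicles low, QL9 vesicles with vehicle high · Detection – cytometric PE anti-B7-1 and Alexa647 anti-CD8 signals after 1% paraformaldehyde fixation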
N-glyco inh: blocks N-linked glycosylation in D54 reporter cells; AID 588692; D54 ERlucT glycosylation luciferase reporter, 24 h; percent of 100 nM tunicamycin response; reporter increase, % at 12.5 µM; 360,000 compounds, 0.23% hits;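 active = mean luciferase reporter signal, scaled so untreated is 0 and the glycosylation-blocking control 100, at or above a set limit in every replicate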;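 note: luciferase carries N-glycosylation sites so blocking glycosylation raises the light; 0% = median of neutral control wells and 100% = median of 100 nM tunicamycin wells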
ALR inh: inhibitors of human sulfhydryl oxidase ALR; AID 485317; 290,000 compounds, 3.8% hits; P55789; purified ALR, DTT oxidation, H2O2 HRP-luminol luminescence; inhibition, % (concentration not given with the values);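 active = mean replicate inhibition above about 79%, with every replicate also reaching it, limit read from the data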
Target sequence (P55789 whole entry, looked up): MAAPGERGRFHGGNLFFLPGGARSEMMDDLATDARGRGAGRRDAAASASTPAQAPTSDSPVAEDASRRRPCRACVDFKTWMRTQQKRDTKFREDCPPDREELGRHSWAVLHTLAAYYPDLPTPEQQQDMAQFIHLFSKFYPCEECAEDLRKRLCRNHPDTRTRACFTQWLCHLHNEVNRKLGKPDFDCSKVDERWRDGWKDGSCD
* = called active by the depositor; i = inactive; . = no result shown. The entries come from a sample that favours hits as a whole.

SMILES	T cell modulator	N-glyco inh	ALR inh
CC(=O)c1cccc(NC(=O)CSc2nc(=O)n(CCCN3CCOCC3)c3c2CCC3)c1	260.8	-0.4	97.8*
CCN(C(=O)c1ccco1)c1nnc(-c2cccnc2)s1	214.3	-2.4	-0.8
O=C(O)c1cccc(-n2c(/C=C/c3cccc([N+](=O)[O-])c3)nc3ccccc3c2=O)c1	88.5	1.3	11.9
COc1ccc(-c2cc(C(F)F)n3ncc(C(=O)N4CCc5ccccc54)c3n2)cc1	309.5	18.2	0.8
COCC(=O)OC1CCn2c1nc1c2C(=O)C(C)=C(NC(C)=O)C1=O (stereo not given)	.	-1.5	.
COc1ccc(Nc2nccc(-c3ccc(C#N)cc3)n2)cc1	488.2	7.3	-14.0
Cc1cc(CNC[C@H]2O[C@@H](n3ccc(=O)[nH]c3=O)[C@H](O)[C@@H]2O)no1	.	-0.5	.
CCCn1c(=O)n(C)c(=O)c2c(SC(C)C(=O)NCC3CCCO3)nc(CC(C)C)nc21 (stereo not given)	336.1	-2.6	-0.6
CCC(=O)N1CCN=C1SCc1ccccc1	202.9	-1.7	-7.5
NCC(O)CN(c1ccccc1)c1ccccc1 (stereo not given)	205.5	0.3	98.7*
Cc1ccccc1Cn1c(C)c(C(=O)NCCC#N)sc1=O	.	2.9	.
COc1ccc(C(=O)NNC(=S)NC(=O)c2cccc([N+](=O)[O-])c2)cc1	323.2	-0.3	97.7*
CCn1c(NC(=O)c2ccc(F)cc2)c2ccccc2nc1=O	351.5	5.8	60.1
CSc1nnc2n(-c3ccccc3)c(=O)c3c4c(sc3n12)CCC4	259.9	4.7	1.8
O=C1C(O)=CC(=C(c2ccccc2)c2ccccc2)c2ccccc21	.	9.2	.
C[C@H](CO)N1C[C@H](C)[C@@H](CN(C)C(=O)Nc2ccc(C(F)(F)F)cc2)Oc2ccc(NC(=O)Cn3cnnn3)cc2C1=O	313.8	4.5	2.2
CC(C)(C)NC(=S)NC(=O)C12CCC3CC(CC(C3)C1)C2	266.2	2.8	-9.0
CC(C)N(Cc1nnc(-c2ccc(Cl)cc2)o1)C(=O)c1cc2ccccc2o1	344.8	-0.3	-0.3
CCCCCCC(=O)N(O)C1CC(=O)N(c2ccc(C)cc2)C1=O (stereo not given)	553.1	37.6*	-2.0
COC(=O)c1ccc(OCC(O)CN2CCc3cc(OC)c(OC)cc3C2c2ccccc2)cc1 (stereo not given)	526.5	0.8	-0.9
O=C1CCCC2=C1C1(CCCC1)N=C(Nc1nc3ccccc3o1)N2	.	13.9	.
Cc1ccc(SC2CC(=O)N(c3ccc4c(c3)OCCO4)C2=O)cc1 (stereo not given)	124.1	0.6	97.8*
CC(=O)Nc1ccc(SCC(=O)N(CCC#N)c2cc(C)cc(C)c2)cc1	158.9	2.1	98.2*
CN(C)C(CNC(=O)C1CC(=O)N(Cc2ccccc2)C1)c1ccccc1 (stereo not given)	420.7	1.3	-3.0
COc1cccc(CN2CC(C(=O)NCc3cccc(N4CCCC4)c3)CCC2=O)c1 (stereo not given)	278.9	3.4	1.4
SMILES	T cell modulator	N-glyco inh	ALR inh
COc1ccccc1C(=O)N/N=C(\C)c1cccnc1	533.3	0.2	-2.0
COc1cc(C2N=C(c3ccccc3)NO2)cc(Br)c1O (stereo not given)	185.1	4.1	98.1*
CN(C)c1ccc(-c2nc3ccccc3n2C)cc1	775.8	-19.0	91.4*
CCN(Cc1ccccc1)c1ccc(/C=N/N=C(N)N)cc1	493.6	-7.7	99.3*
Cc1ccccc1OCCCC(=O)Nc1nccs1	708.3	0.5	93.9*
OCc1ccccc1CNCc1ccccc1	630.3	-3.0	6.4
Cc1cnn(CCC(=O)NNC(=S)Nc2cccc(Cl)c2)c1	283.0	2.8	43.7
C[C@@H]1O[C@@H](O[C@@H]2C(=O)c3c(O)cc(O)cc3O[C@H]2c2ccc(O)c(O)c2)[C@H](O)[C@H](O)[C@H]1O	522.8	-0.2	98.9*
CCC(C)(C(=O)Nc1ccc(OC)cc1)N(C)C(=O)Cn1nnnc1N (stereo not given)	221.6	1.7	.
Cc1cccc2c1ncc1c(=O)n(-c3ccccc3)[nH]c12	332.7	-0.5	-5.7
Cc1ccc(O)c(C2=NCCNC(C(F)(F)F)=C2)c1	185.2	3.0	91.2*
CSCCC(NC(=O)c1ccco1)C(=O)NCCc1ccc(Cl)cc1 (stereo not given)	385.9	-2.1	.
O=C(NC1C=CS(=O)(=O)C1)c1sc2ccccc2c1Cl (stereo not given)	177.0	31.6*	8.7
Cc1ccc(S(=O)(=O)c2cc(C)cc(S(=O)(=O)Nc3ccc(C(=O)O)cc3)c2C)cc1	215.4	1.3	-2.9
Cc1cccc(N(Cc2cc3ccccc3[nH]c2=O)S(=O)(=O)c2ccccc2)c1	191.6	-2.7	-9.0
CCN1C(=O)/C(=C/C=C2/Sc3ccccc3N2CCO)SC1=S	191.2	-3.6	66.9
COc1ccc2ncccc2c1Cc1c(OC)ccc2ncccc12	.	7.4	.
Cc1c(Nc2nc(-c3cccc([N+](=O)[O-])c3)cs2)c(=O)n(-c2ccccc2)n1C	217.1	-2.3	34.5
O=[N+]([O-])c1ccccc1/C=N/n1c(C(F)(F)F)n[nH]c1=S	i	0.9	94.9*
CC1CCCC(C)N1C(=O)COC(=O)c1ccc2ccccc2n1 (stereo not given)	174.1	-0.5	.
C[C@H]1CN([C@@H](C)CO)C(=O)CCCn2nncc2CO[C@@H]1CN(C)C(=O)NC1CCCCC1	.	1.8	.
COCCN(C(=O)CSc1ccc2c(c1)OCCO2)c1c(N)n(CC(C)C)c(=O)[nH]c1=O	533.0	1.7	94.3*
CC(=O)c1cccc(OC(=O)c2cc(S(=O)(=O)N3CCOCC3)ccc2N2CCCC2)c1	363.5	3.2	-6.1
Nc1c(NC2CCCCC2)c2ccccc2oc1=O	294.5	-2.8	99.3*
CC(=O)N(C)c1ccc(NC(=O)N2CCOCC2)cc1	233.2	1.3	-5.9
SMILES	T cell modulator	N-glyco inh	ALR inh
Cc1ccc(CNC(=O)CS(=O)Cc2nc(-c3cccs3)oc2C)cc1 (stereo not given)	367.9	-1.6	99.4*
C/C(N)=C(/C#N)C(=O)COC(=O)c1cc2c(s1)CCCC2	224.9	-0.5	11.1
Cc1cc(NC(=O)CSc2sc3c(O)cc(=O)[nH]c3c2C#N)ccc1Br	219.7	0.9	99.1*
COc1ccc(/C=C/C(=O)NCCCN2CCOCC2)cc1	187.6	-1.6	1.1
O=C1CCCC2=C1C1(CCCCC1)N=C(Nc1nc3ccccc3o1)N2	307.1	47.1*	.
CN(CC(=O)Nc1ccc(N2CCOCC2)cc1)C(=O)CCNC(=O)c1ccc(Br)cc1	225.0	2.7	96.4*
COc1ccccc1CNC(=O)N1CCN(c2ccccc2C)CC1	121.8	-3.5	-0.9
CSCCC(NC(=O)COc1ccccc1)C(=O)N(C)Cc1cccc(F)c1 (stereo not given)	275.2	0.9	-1.4
CCOC(=O)c1c(NC(=O)CSc2n[nH]c(-c3ccco3)n2)sc(C)c1C	438.7	-1.0	1.4
CNC(=S)NNC(=O)c1ccc(C(C)(C)C)cc1	725.9	2.0	1.4
Cc1ccc(-c2cc(C(=O)N3CCN(C(=O)c4ccco4)CC3)[nH]n2)c(C)c1	310.2	3.1	-9.1
Fc1ccc2c(c1)/C(=N/Nc1ccccn1)CCS2	199.7	1.4	98.7*
COCCn1c(SCC(=O)Nc2ccccc2OC)nc2c(oc3ccccc32)c1=O	135.1	-2.0	-1.9
CCc1nc(SCC(=O)c2ccccc2)c2ccccc2n1	147.9	3.1	98.8*

From PubChem BioAssay
